# Assay results published in ChEMBL document CHEMBL4251593, “Nontoxic combretafuranone analogues with high in vitro antibacterial activity” (Eur J Med Chem, 2018).
# Columns and labels:
# K562 [1] = experiment: Cytotoxicity against human K562 cells assessed as reduction in cell viability after 48 hrs by ATPlite-based luminescent assay; conditions: K562, 48 h
# Outline: (§1)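 Cells were grown […] with 10% FBS, glutamax, NEAA and pen/strep at 37 °C, 5% CO2. Media were DMEM for RPE-1, HepG2 and BJ (BJ plus 10 ng/ml bFGF), F-12K for PC3, and IMDM for K562/HL-60. Cells were seeded at 500 per well and dosed from DMSO at 12 concentrations, 40 µM to 1 nM, in triplicate. After 48 h, intracellular ATP was read by luminescence. ED50 was obtained by variable-slope nonlinear regression.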
# PC-3 [2] = experiment: Induction of apoptosis in human PC3 cells assessed as caspase 3/7 activity after 24 hrs by caspase-glo luminescent assay; format: cell-based; conditions: PC-3, 24 h
# Outline: (§2)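 Cells were seeded at 500 per well in their growth media and exposed to 12 concentrations from 40 µM to 1 nM, delivered from DMSO, in triplicate. After 24 h, caspase-3/7 activity was read by Caspase-Glo luminescence. Data were normalized and ED50 was fitted by variable-slope nonlinear regression.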
# HL-60 [3] = experiment: Induction of apoptosis in human HL60 cells assessed as caspase 3/7 activity after 24 hrs by caspase-glo luminescent assay; format: cell-based; conditions: HL-60, 24 h; outline: as §2
# Klebsiella pneumoniae [4] = experiment: Antibacterial activity against Klebsiella pneumoniae HK11750/08 clinical isolate after 48 hrs by microdilution assay; format: functional; conditions: HK11750/08, 48 h
# HepG2 [5] = experiment: Induction of apoptosis in human HepG2 cells assessed as caspase 3/7 activity after 24 hrs by caspase-glo luminescent assay; format: cell-based; conditions: HepG2, 24 h; outline: as §2
# Enterococcus sp. [6] = experiment: Antibacterial activity against Enterococcus sp. HK14365/08 clinical isolate after 48 hrs by microdilution assay; format: functional; conditions: HK14365/08, 48 h
# Enterococcus sp. [7] = experiment: Antibacterial activity against Enterococcus sp. HK14365/08 clinical isolate after 24 hrs by microdilution assay; format: functional; conditions: HK14365/08, 24 h
# Staphylococcus aureus [8] = experiment: Antibacterial activity against Staphylococcus aureus ATCC 6538 after 24 hrs by microdilution assay; format: functional; conditions: ATCC 6538, 24 h
# TERT-RPE1 [9] = experiment: Cytotoxicity against human RPE1 cells assessed as reduction in cell viability after 48 hrs by ATPlite-based luminescent assay; conditions: RPE-1, 48 h; outline: as §1
# Staphylococcus aureus [10] = experiment: Antibacterial activity against methicillin-resistant Staphylococcus aureus HK5996/08 clinical isolate after 24 hrs by microdilution assay; format: functional; conditions: HK5996/08, 24 h
# Escherichia coli [11] = experiment: Antibacterial activity against Escherichia coli ATCC 8739 after 24 hrs by microdilution assay; format: functional; conditions: ATCC 8739, 24 h
# Outline: (§3)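 Broth microdilution in Mueller-Hinton medium buffered to pH 7.4 (±0.2), with DMSO as diluent at no more than 2% final. Compounds were tested as 2-fold serial dilutions from 2000 to 0.488 µmol/l. The inoculum was 0.5 McFarland (1.5×10^8 cfu/ml). Plates were held at 37 °C and read visually at 24 and 48 h. MIC was taken as 95% growth inhibition versus control, determined twice in duplicate.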
# Klebsiella pneumoniae [12] = experiment: Antibacterial activity against Klebsiella pneumoniae HK11750/08 clinical isolate after 24 hrs by microdilution assay; format: functional; conditions: HK11750/08, 24 h
# HL-60 [13] = experiment: Cytotoxicity against human HL60 cells assessed as reduction in cell viability after 48 hrs by ATPlite-based luminescent assay; conditions: HL-60, 48 h; outline: as §1
# Staphylococcus aureus [14] = experiment: Antibacterial activity against Staphylococcus aureus ATCC 6538 after 48 hrs by microdilution assay; format: functional; conditions: ATCC 6538, 48 h
# Klebsiella pneumoniae [15] = experiment: Antibacterial activity against Klebsiella pneumoniae HK14368/08 clinical isolate after 24 hrs by microdilution assay; format: functional; conditions: HK14368/08, 24 h
# K562 [16] = experiment: Induction of apoptosis in human K562 cells assessed as caspase 3/7 activity after 24 hrs by caspase-glo luminescent assay; format: cell-based; conditions: K562, 24 h; outline: as §2
# PC-3 [17] = experiment: Cytotoxicity against human PC3 cells assessed as reduction in cell viability after 48 hrs by ATPlite-based luminescent assay; conditions: PC-3, 48 h; outline: as §1
# Escherichia coli [18] = experiment: Antibacterial activity against Escherichia coli ATCC 8739 after 48 hrs by microdilution assay; format: functional; conditions: ATCC 8739, 48 h; outline: as §3
# Staphylococcus aureus [19] = experiment: Antibacterial activity against methicillin-resistant Staphylococcus aureus HK5996/08 clinical isolate after 48 hrs by microdilution assay; format: functional; conditions: HK5996/08, 48 h
# BJ = experiment: Cytotoxicity against human BJ cells assessed as reduction in cell viability after 48 hrs by ATPlite-based luminescent assay; outline: as §1
# Pseudomonas aeruginosa [20] = experiment: Antibacterial activity against Pseudomonas aeruginosa ATCC 9027 after 24 hrs by microdilution assay; format: functional; conditions: ATCC 9027, 24 h; outline: as §3
# [21] = tested on: Staphylococcus epidermidis; experiment: Antibacterial activity against Staphylococcus epidermidis HK6966/08 clinical isolate after 24 hrs by microdilution assay; format: functional; conditions: HK6966/08, 24 h
# TERT-RPE1 [22] = experiment: Induction of apoptosis in human RPE1 cells assessed as caspase 3/7 activity after 24 hrs by caspase-glo luminescent assay; format: cell-based; conditions: RPE-1, 24 h; outline: as §2
# Klebsiella pneumoniae [23] = experiment: Antibacterial activity against Klebsiella pneumoniae HK14368/08 clinical isolate after 48 hrs by microdilution assay; format: functional; conditions: HK14368/08, 48 h
# Pseudomonas aeruginosa [24] = experiment: Antibacterial activity against Pseudomonas aeruginosa ATCC 9027 after 48 hrs by microdilution assay; format: functional; conditions: ATCC 9027, 48 h; outline: as §3
# [25] = tested on: Staphylococcus epidermidis; experiment: Antibacterial activity against Staphylococcus epidermidis HK6966/08 clinical isolate after 48 hrs by microdilution assay; format: functional; conditions: HK6966/08, 48 h
# HepG2 [26] = experiment: Cytotoxicity against human HepG2 cells assessed as reduction in cell viability after 48 hrs by ATPlite-based luminescent assay; conditions: HepG2, 48 h; outline: as §1
# MCF7 = experiment: Cytotoxicity against human MCF7 cells assessed as reduction in cell viability after 48 hrs by ATPlite-based luminescent assay; conditions: MCF7, 48 h
IC50 (PC-3 [2]) [µM],IC50 (HL-60 [3]) [µM],IC50 (HepG2 [5]) [µM],IC50 (K562 [16]) [µM],Compound,IC50 (K562 [1]) [µM],MIC95 (Klebsiella pneumoniae [4]) [µM],MIC95 (Enterococcus sp. [6]) [µM],MIC95 (Enterococcus sp. [7]) [µM],MIC95 (Staphylococcus aureus [8]) [µM],IC50 (TERT-RPE1 [9]) [µM],MIC95 (Escherichia coli [11]) [µM],IC50 (HL-60 [13]) [µM],IC50 (PC-3 [17]) [µM],MIC95 (Escherichia coli [18]) [µM],IC50 (BJ) [µM],MIC95 (Pseudomonas aeruginosa [20]) [µM],IC50 (TERT-RPE1 [22]) [µM],MIC95 (Pseudomonas aeruginosa [24]) [µM],IC50 (HepG2 [26]) [µM],IC50 (MCF7) [µM],other results
> 40,> 40,> 40,> 40,O=C1OCC(c2ccc(Cl)cc2)=C1c1ccc(C(F)(F)F)cc1,> 40,,,,,14.9,,> 40,> 40,,> 40,,> 40,,> 40,12.3,
> 40,0.44,> 40,> 40,Cc1ccc(C2=C(c3ccc(Cl)cc3Cl)C(=O)OC2)cc1,0.19,,,,,0.91,,0.27,> 40,,> 40,,10.1,,> 40,23.9,
,,,,O=C(O)c1cn(C2CC2)c2cc(N3CCNCC3)c(F)cc2c1=O [CIPROFLOXACIN],,,,,,,0.06,,,0.06,,3.9,,7.81,,,
> 40,> 40,> 40,> 40,COc1cc(C2=C(c3ccc4c(c3)OCO4)C(=O)OC2)cc(OC)c1OC,> 40,,,,,> 40,,> 40,> 40,,> 40,,> 40,,> 40,> 40,
> 40,0.54,> 40,> 40,Cc1ccc(C2=C(c3ccc(Cl)c(Cl)c3)C(=O)OC2)cc1,0.12,,,,,0.54,,0.23,> 40,,> 40,,3.5,,> 40,15.4,
> 40,> 40,> 40,> 40,Cc1ccc(C2=C(c3ccccc3Cl)C(=O)OC2)cc1,0.78,,,,,2.09,,1.04,> 40,,> 40,,13.3,,> 40,> 40,
> 40,> 40,> 40,> 40,O=C1OCC(c2ccc(O)cc2)=C1c1ccc(Br)cc1,> 40,,,,,> 40,,> 40,> 40,,> 40,,> 40,,> 40,> 40,
> 40,> 40,> 40,> 40,CCc1ccc(C2=C(c3ccc(Br)cc3)C(=O)OC2)cc1,0.47,,,,,1.3,,1.02,> 40,,> 40,,> 40,,> 40,13,

Compound,IC50 (PC-3 [2]) [µM],IC50 (HL-60 [3]) [µM],IC50 (HepG2 [5]) [µM],IC50 (K562 [16]) [µM],IC50 (K562 [1]) [µM],MIC95 (Klebsiella pneumoniae [4]) [µM],MIC95 (Enterococcus sp. [6]) [µM],MIC95 (Enterococcus sp. [7]) [µM],MIC95 (Staphylococcus aureus [8]) [µM],IC50 (TERT-RPE1 [9]) [µM],MIC95 (Escherichia coli [11]) [µM],IC50 (HL-60 [13]) [µM],IC50 (PC-3 [17]) [µM],MIC95 (Escherichia coli [18]) [µM],IC50 (BJ) [µM],MIC95 (Pseudomonas aeruginosa [20]) [µM],IC50 (TERT-RPE1 [22]) [µM],MIC95 (Pseudomonas aeruginosa [24]) [µM],IC50 (HepG2 [26]) [µM],IC50 (MCF7) [µM],other results
O=C1OCC(c2ccc(O)c(O)c2)=C1c1ccc(O)cc1,> 40,> 40,> 40,> 40,16.2,> 500,500,500,250,> 40,> 500,> 40,> 40,> 500,> 40,> 500,> 40,> 500,> 40,> 40,MIC95 (Staphylococcus aureus [10]): 250 µM; MIC95 (Klebsiella pneumoniae [12]): > 500 µM; MIC95 (Staphylococcus aureus [14]): 500 µM; MIC95 (Klebsiella pneumoniae [15]): > 500 µM; MIC95 (Staphylococcus aureus [19]): 500 µM; MIC95 [21]: 250 µM; MIC95 (Klebsiella pneumoniae [23]): > 500 µM; MIC95 [25]: 500 µM
COc1cc(OC)c(C2=C(c3ccc(OC)c(OC)c3OC)COC2=O)c(OC)c1,> 40,> 40,> 40,> 40,22.8,> 500,> 500,> 500,31.2,> 40,> 500,> 40,> 40,> 500,> 40,> 500,> 40,> 500,> 40,> 40,MIC95 (Staphylococcus aureus [10]): 62.5 µM; MIC95 (Klebsiella pneumoniae [12]): > 500 µM; MIC95 (Staphylococcus aureus [14]): 31.2 µM; MIC95 (Klebsiella pneumoniae [15]): > 500 µM; MIC95 (Staphylococcus aureus [19]): 62.5 µM; MIC95 [21]: 125 µM; MIC95 (Klebsiella pneumoniae [23]): > 500 µM; MIC95 [25]: 125 µM
COc1ccc(C2=C(c3ccc(OC)c(OC)c3)C(CO)(CO)OC2=O)cc1,> 40,> 40,> 40,> 40,> 40,> 500,> 500,> 500,> 500,> 40,> 500,> 40,> 40,> 500,> 40,> 500,> 40,> 500,> 40,> 40,MIC95 (Staphylococcus aureus [10]): 500 µM; MIC95 (Klebsiella pneumoniae [12]): > 500 µM; MIC95 (Staphylococcus aureus [14]): > 500 µM; MIC95 (Klebsiella pneumoniae [15]): > 500 µM; MIC95 (Staphylococcus aureus [19]): 500 µM; MIC95 [21]: 250 µM; MIC95 (Klebsiella pneumoniae [23]): > 500 µM; MIC95 [25]: 250 µM
O=C1OCC(c2ccccc2)=C1c1cccc(C(F)(F)F)c1,> 40,> 40,> 40,> 40,> 40,> 500,> 500,> 500,15.6,> 40,> 500,> 40,> 40,> 500,> 40,> 500,> 40,> 500,> 40,> 40,MIC95 (Staphylococcus aureus [10]): 62.5 µM; MIC95 (Klebsiella pneumoniae [12]): > 500 µM; MIC95 (Staphylococcus aureus [14]): 15.6 µM; MIC95 (Klebsiella pneumoniae [15]): > 500 µM; MIC95 (Staphylococcus aureus [19]): 62.5 µM; MIC95 [21]: 31.2 µM; MIC95 (Klebsiella pneumoniae [23]): > 500 µM; MIC95 [25]: 31.2 µM
O=C1OCC(c2ccc(C(F)(F)F)cc2)=C1c1ccncc1,> 40,> 40,> 40,> 40,> 40,> 500,> 500,> 500,> 500,> 40,> 500,> 40,> 40,> 500,> 40,> 500,> 40,> 500,> 40,> 40,MIC95 (Staphylococcus aureus [10]): 500 µM; MIC95 (Klebsiella pneumoniae [12]): > 500 µM; MIC95 (Staphylococcus aureus [14]): > 500 µM; MIC95 (Klebsiella pneumoniae [15]): > 500 µM; MIC95 (Staphylococcus aureus [19]): 500 µM; MIC95 [21]: 250 µM; MIC95 (Klebsiella pneumoniae [23]): > 500 µM; MIC95 [25]: 250 µM
CC[C@@]1(O)C(=O)OCc2c1cc1n(c2=O)Cc2cc3ccccc3nc2-1 [CAMPTOTHECIN],> 40,0.07,4.37,0.711,0.09,,,,,> 40,,0.02,0.4,,> 40,,27.2,,0.43,0.34,
